Test results published in PubChem BioAssay AID651999 (Sanford-Burnham Center for Chemical Genomics, 2013).
In all, about 360,000 compounds went through this assay and about 1,400 (0.39%) were called active.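 The calls were made as follows: active = pattern-corrected inhibition above about 35%, with an unprinted fluorescence ratio check between 0.5 and 1.5 (limit read from the data, passing the limit was not always enough); inactive = the rest.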 For the sample, actives were picked, then their nearest neighbours and some compounds at random.

What follows are compounds tested against COP9 signalosome complex subunit 5 (Homo sapiens) (UniProt Q92905) (assay: CSN5 deneddylase inhibitors on cullin-RING ligase – biochemical, fluorescence polarization, uHTS, primary screen (AID 651999;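 also: 0% = enzyme with substrate and 100% = substrate without enzyme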)). Details: Purified CSN, SCF-Nedd8-OG deneddylation, at 12.5 µM, active compounds read high.
Sequence of COP9 signalosome complex subunit 5 (Homo sapiens) (Q92905 whole entry, looked up, one chain of several): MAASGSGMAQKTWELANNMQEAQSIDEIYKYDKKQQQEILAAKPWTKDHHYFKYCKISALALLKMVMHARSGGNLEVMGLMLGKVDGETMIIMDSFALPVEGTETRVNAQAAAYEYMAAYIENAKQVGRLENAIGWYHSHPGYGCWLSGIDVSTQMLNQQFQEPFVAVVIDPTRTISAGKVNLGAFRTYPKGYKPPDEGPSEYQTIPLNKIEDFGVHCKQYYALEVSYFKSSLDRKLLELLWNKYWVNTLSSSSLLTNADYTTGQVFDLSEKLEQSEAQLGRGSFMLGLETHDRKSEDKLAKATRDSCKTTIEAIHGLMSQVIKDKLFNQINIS
Summary of the method: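 Detection – fluorescence polarization · System – HEK293T-derived human Csn5 enzyme · Controls – substrate-only high control, full reaction low control · Timing – 90 min, room temperature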

Compound | inhibition
Oc1ccc(N=Cc2c(O)ccc3ccccc23)cc1 | 58.2% (active)
C=CCN(c1ccc(Cl)cc1)S(=O)(=O)c1cccc(C(=O)OCC(=O)N(C)C)c1 | -4.63% (inactive)
O=c1c2ccccc2c(-c2ccccc2)nn1-c1ccccn1 | 0.93% (inactive)
CCC(CC)C(=O)Nc1cccc(C(=O)N2CCCC2)c1 | 2.19% (inactive)
C=CCSc1nc2c(c(=O)[nH]1)C(C(C)C)C(C#N)=C(N)O2 (stereo not drawn) | -4.61% (inactive)
CCc1ccc(CNC(=O)CCc2nc(-c3cccs3)no2)cc1 | 90.8% (active)
N#C/C(=C\C1=C(N2CCOCC2)C(=C\c2ccccc2)/CC1)C(=O)Nc1ccccc1F | 59.9% (active)
CCc1nc2ccc(C(=O)N(C)CCN(C)C)cn2c1N(CC)CCOC | -0.82% (inactive)
CCCNC(=O)C(=O)Nc1cc2c3c(c1)CCC(=O)N3CCC2 | -1.23% (inactive)
CC(=O)Nc1ccc(C(=O)NNC(=O)CCCCC(=O)NNC(=O)c2ccc(NC(C)=O)cc2)cc1 | 2.24% (inactive)
O=C(CNC(=O)c1ccccc1F)c1ccc(Br)cc1 | 3.53% (inactive)
CC(C)N1CCC(NC(=O)Nc2ccccc2)CC1 | -2.66% (inactive)
CCOc1c(Br)cc(/C=C2\C(=O)N(CCC#N)N=C2C)cc1OC | 2.79% (inactive)
C/C(=N\N=C(N)N)c1ccc(Cl)cc1 | -1.16% (inactive)
O=C(NCc1ccncc1)C(=O)NCc1ccco1 | -6.34% (inactive)
Cc1cccc(N(C)C(=O)CN2C(=O)COc3ccc(S(=O)(=O)N4CCCCCC4)cc32)c1 | -4.61% (inactive)
CC(=O)c1nnn(-c2ccc(Cl)cc2C#N)c1C | 0.92% (inactive)
Cc1cc(F)ccc1S(=O)(=O)Nc1ncnc2scc(-c3ccc(F)cc3)c12 | 0.77% (inactive)
CC(C)C(=O)Nc1oc(-c2ccccc2)cc1C#N | 5.77% (inactive)
C#CCOCCOCCOCCNc1nc(N2CCOCC2)nc(N2CCN(C(=O)[C@H](Cc3ccc(O)cc3)n3cc(CCO)nn3)CC2)n1 | -2.16% (inactive)
COc1cc(/C=C2/C(=O)NN(c3cccc(Cl)c3)C2=O)cc(Br)c1O | 44.4% (active)
O=C(NCCc1ccccc1)C(=O)NCC1OCCN1S(=O)(=O)c1cccs1 (stereo not drawn) | 0% (inactive)
Cn1c2c(c(=O)n(C)c1=O)[C@@H]1c3c(ccc4ccccc34)OC[C@@H]1CO2 | 0.02% (inactive)
O=C(Nc1ccc(C2CC2(Cl)Cl)cc1)c1cccc([N+](=O)[O-])c1 (stereo not drawn) | -0.73% (inactive)
Cc1ccc(OCC(=O)Oc2ccccc2[N+](=O)[O-])cc1 | 1.14% (inactive)
CCc1nc2c(=O)[nH]cnc2o1 | -0.47% (inactive)
Cc1c(C(=O)NCCN2C(=O)S/C(=C\c3cccs3)C2=O)cccc1[N+](=O)[O-] | -3.22% (inactive)

Compound | inhibition
CCOc1cc(CNn2c(C)nnc2SCC(=O)NC(C)(C)C)ccc1OCC(=O)NC(C)(C)C | 2.06% (inactive)
COC(=O)[C@@]12C[C@@H](CC(=O)NCc3cccc(C(F)(F)F)c3)C(=O)N(Cc3ccco3)C1=CCC(C)(C)C2 | 1.26% (inactive)
CCOC(=O)[C@]12CCCC=C1N(CCC1=CCCCC1)C(=O)[C@H](CC(=O)N1CCN(C(=O)c3ccco3)CC1)C2 | -3.01% (inactive)
CCOc1ccc(-n2c(SCC(=O)Nc3ccc(OC)cc3)nc3sc4c(c3c2=O)CCN(C)C4)cc1 | 102% (active)
COc1cccc(C(O)c2ncc(-c3ccc4ccccc4c3)[nH]2)c1 (stereo not drawn) | -4.1% (inactive)
COc1ccc(NC2=CC(=S)NC(C)(C)C2)cc1 | 42.9% (active)
O=C(C(=O)N1CCc2ccccc2C1)c1c[nH]c2ccccc12 | 3.61% (inactive)
NC(=S)c1ccc(C(N)=S)o1 | 2.12% (inactive)
CCN(C(=O)Cc1c(C(=O)O)n(CC)c2ccccc12)c1ccccc1C | -2.24% (inactive)
FC(F)(F)c1ccccc1Cc1c(-c2ccccc2)nc2c3ccccc3ccn12 | 3.57% (inactive)
CCCC(=O)n1nc(NCc2ccc(OC)cc2)nc1NCc1ccc(OC)cc1 | 0.03% (inactive)
CCN1/C(=C\c2ccc3ccccc3[n+]2CC)Sc2cc(C)ccc21 | 62.2% (active)
O=C(NCCCO)/C(=C\C=C\c1ccccc1)NC(=O)c1ccccc1Cl | -3.06% (inactive)
Cc1sc2ncnc(SCC(=O)Nc3ccc(CN4CCCC4)cc3)c2c1C | 108% (active)
Cn1ccc(=Nc2ccc(NC(=O)c3ccc(N=c4ccn(C)c5ccc([N+](=O)[O-])cc45)cc3)cc2)cc1 | 114% (active)
O=C(CN1CCN(c2ncc(C(F)(F)F)cc2Cl)CC1)Nc1ccc2c(c1)OCO2 | 4.43% (inactive)
Cc1ccc(-c2ccc(CN3C(C)C(=O)N(Cc4cn(CCC5OCCCO5)nn4)CCS3(=O)=O)cc2)cc1 (stereo not drawn) | 0.07% (inactive)
CN1CCNC(=O)C1CC(=O)N1CC=C(c2ccc(F)cc2)CC1 (stereo not drawn) | -1.53% (inactive)
CCOc1ccc(NC(=O)CN(C)CC(=O)NC(C)c2ccccc2)cc1OCC (stereo not drawn) | 2.1% (inactive)
O=C(Oc1c(-c2ccco2)oc2ccccc2c1=O)c1cccnc1 | -1.72% (inactive)
C/C(CC(=O)N1CCN(C=O)CC1)=N\NC(=O)c1ccc(Br)cc1 | -6.38% (inactive)
COc1ccc(C2COC(=O)C2=N)c(NC(=O)c2ccccc2)c1 (stereo not drawn) | -4.82% (inactive)
CC(NC(=O)C(=O)N/N=C/c1ccc(Cl)cc1)c1ccccc1 (stereo not drawn) | -2.35% (inactive)
Cc1cccc(C)c1NC(=O)C1CCCN1C(=O)OC(C)(C)C (stereo not drawn) | 1.38% (inactive)
COc1ccc(C(C(=O)NC2CCCC2)N(CCCO)C(=O)Cn2nnc(-c3ccc(C)o3)n2)cc1 (stereo not drawn) | -1.83% (inactive)
Cc1noc(C)c1S(=O)(=O)N(C)C[C@H]1Oc2ccc(NC(=O)C3CCCCC3)cc2C(=O)N([C@H](C)CO)C[C@@H]1C | -5.26% (inactive)
